One block for each substance: values may come before it.
Experiments:
[1] = test system: HT-29 human colon cancer cell line; assay: Cytotoxic activity against the HT-29 cell line; assay type: cell-based; details: for Cytotoxicity ED50: HT-29 cells
NF-κB p65 (RelA) subunit = NF-κB p65 (RelA) subunit (Homo sapiens, UniProt Q04206); assay: Enzyme-based ELISA NF-κB; assay type: biochemical
[2] = Stability in solvents at room temperature; assay type: physicochemical; details: kept in CDCl3 or deuteriobenzene at room temperature; [2+2] addition
[3] = Body weight of host mice in the hollow fiber assay; assay type: in vivo; details: highest two doses (10 and 5 mg/kg/day), ip, over the course of the study
How it was run: (§1)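 Murine hollow fiber model following an NCI procedure, with human cancer cells (HT-29, LNCaP, MCF-7) held in fibers. Test compound given ip at 0.5 to 10 mg/kg per day for four days, in 5% EtOH plus 5% Tween 80 in physiologic saline. Paclitaxel positive control at 2.0 mg/kg per day for four days.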

[4] = test system: LNCaP (hormone-dependent human prostate cancer); assay: In vivo hollow fiber assay, LNCaP; parameters: species or system human cells in host mice; details: ip administration, 0.5 to 10 mg per kg per day for four days
How it was run: as §1

[5] = test system: P-388 lymphocytic murine leukemia; details: ref Herz et al., 1981; cited from earlier work
[6] = test system: MCF-7 (human breast cancer); assay: In vivo hollow fiber assay, MCF-7; parameters: species or system human cells in host mice; details: MCF-7, ip administration, 0.5 to 10 mg per kg per day for four days
How it was run: as §1

HT-29 human cancer cells = assay: In vivo hollow fiber assay, HT-29; parameters: species or system human cells in host mice; details: HT29, ip administration, 0.5 to 10 mg per kg per day for four days
How it was run: as §1

Chain of NF-κB p65 (RelA) subunit (Q04206 whole entry, species assumed): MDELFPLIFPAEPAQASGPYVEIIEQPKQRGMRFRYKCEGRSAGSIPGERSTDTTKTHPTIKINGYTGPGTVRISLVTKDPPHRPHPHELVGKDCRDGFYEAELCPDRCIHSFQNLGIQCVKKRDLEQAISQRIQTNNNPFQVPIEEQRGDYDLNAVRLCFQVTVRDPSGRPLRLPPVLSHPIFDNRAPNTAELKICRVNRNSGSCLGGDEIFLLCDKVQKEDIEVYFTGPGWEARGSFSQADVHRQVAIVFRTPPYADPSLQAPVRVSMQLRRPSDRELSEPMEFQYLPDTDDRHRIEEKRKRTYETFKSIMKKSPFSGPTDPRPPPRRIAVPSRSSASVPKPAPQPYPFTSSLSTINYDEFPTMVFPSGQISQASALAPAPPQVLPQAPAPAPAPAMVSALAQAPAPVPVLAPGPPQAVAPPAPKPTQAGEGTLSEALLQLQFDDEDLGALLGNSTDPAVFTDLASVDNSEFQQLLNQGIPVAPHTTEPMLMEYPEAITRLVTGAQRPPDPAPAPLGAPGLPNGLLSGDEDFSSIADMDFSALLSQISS

- NF-κB Inhibition ED50 (NF-κB p65 (RelA) subunit): > 10 µM
Substance: 2-epi-glaucolide E [Compound 5]
- Cytotoxicity ED50 [1]: 9.4 µM

Substance: 2α,13-diacetoxy-4α-hydroxy-8α-methacryloyloxybourbonen-12,6α-olide [Compound 6]
- NF-κB Inhibition ED50 (NF-κB p65 (RelA) subunit): 2.8 µM

Substance: 13-acetoxyrolandrolide [Compound 3]
- stability in solvents [2]: partially transformed to compound 6
- body weight loss [3]: up to 20%
- inhibition of proliferation in hollow fibers [4]: no inhibition of proliferation was observed
- Cytotoxicity ED50 [1]: 0.16 µM
- in vivo antitumor activity [5]: weak
- inhibition of proliferation in hollow fibers [6]: no inhibition of proliferation was observed
- inhibition of proliferation in hollow fibers (HT-29 human cancer cells): no inhibition of proliferation was observed
- NF-κB Inhibition ED50 (NF-κB p65 (RelA) subunit): 7.1 µM

Substance: 8-desacyl-13-acetoxyrolandrolide-8-O-tiglate [Compound 4]
- Cytotoxicity ED50 [1]: 1.5 µM
- change of potency of the inhibitory effect on HT-29 cells relative to compound 3 ([1]; tiglate instead of methacrylate on C-8): decreased around ten times
